The source of these data is ChEMBL document CHEMBL1128687, “5-Methyl-6-phenyl-1,3,5,6-tetrahydro-3,6-methano-1,5-benzodiazocine-2,4-dione (BA 41899): representative of a novel class of purely calcium-sensitizing agents” (J Med Chem, 1995).

The term EC50 denotes the concentration at which the effect is half-maximal.

Active and inactive are the calls of the source. No cut-off for these calls is given here.

The species entered for experiment [1] is Sus scrofa. The experiment in a line: Effect on porcine myocardial skinned fibers at 1-100 uM (ineffective). The format is functional.
In experiment [2] the target is T1, Alpha-2A adrenergic receptor (Homo sapiens) (UniProt P08913).
T1 sequence (whole entry): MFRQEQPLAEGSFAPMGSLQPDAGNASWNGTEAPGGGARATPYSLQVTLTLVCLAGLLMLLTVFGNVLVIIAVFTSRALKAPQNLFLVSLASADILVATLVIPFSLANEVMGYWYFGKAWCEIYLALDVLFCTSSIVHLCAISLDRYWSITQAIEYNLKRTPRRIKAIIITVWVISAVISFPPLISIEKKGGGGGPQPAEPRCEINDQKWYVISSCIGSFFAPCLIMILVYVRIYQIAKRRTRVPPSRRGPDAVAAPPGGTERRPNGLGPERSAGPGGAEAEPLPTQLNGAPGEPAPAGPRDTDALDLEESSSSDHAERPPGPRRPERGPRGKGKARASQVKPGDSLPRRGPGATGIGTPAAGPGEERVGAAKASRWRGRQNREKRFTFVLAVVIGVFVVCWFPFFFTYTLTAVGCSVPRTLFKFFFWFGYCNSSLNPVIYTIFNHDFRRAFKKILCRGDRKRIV
The experiment in a line: Effect against Alpha-2 adrenergic receptor using clonidine as ligand; No effect. Conditions: Cavia porcellus.

The target in experiment [3] is T2, Alpha-1A adrenergic receptor (Homo sapiens) (UniProt P35348).
T2 sequence (whole entry): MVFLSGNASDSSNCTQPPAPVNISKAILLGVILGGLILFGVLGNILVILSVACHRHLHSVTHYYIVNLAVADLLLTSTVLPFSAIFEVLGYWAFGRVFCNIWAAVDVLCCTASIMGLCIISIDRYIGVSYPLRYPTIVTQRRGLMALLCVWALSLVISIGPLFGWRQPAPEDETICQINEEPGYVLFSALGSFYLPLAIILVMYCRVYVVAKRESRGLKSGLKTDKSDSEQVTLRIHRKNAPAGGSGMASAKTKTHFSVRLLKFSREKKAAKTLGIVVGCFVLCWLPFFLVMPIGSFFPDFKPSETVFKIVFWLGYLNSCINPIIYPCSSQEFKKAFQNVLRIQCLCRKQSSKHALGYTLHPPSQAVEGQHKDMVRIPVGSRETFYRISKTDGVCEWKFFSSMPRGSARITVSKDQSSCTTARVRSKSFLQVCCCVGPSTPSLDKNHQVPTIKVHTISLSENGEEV
The experiment is described as follows: Effect against Alpha-1 adrenergic receptor using prazosin as ligand; No effect. The settings on record: Cavia porcellus.

Experiment [4] deals with Beta-1 adrenergic receptor (Cavia porcellus) (UniProt B0FL73). The experiment in a line: Effect against Beta-1 adrenergic receptor using dehydroalprenolol as ligand; No effect.
The species named for experiment [5] is Cavia porcellus. The experiment in a line: Inotropic effect at 100 uM; Loses most of its inotropic activity due to resting tension. Format: functional. A digest of the protocol:
(§1)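 Left atria from urethane-anaesthetized guinea pigs in Krebs–Henseleit medium at 32 °C, electrically stimulated isometrically at 2.5 s⁻¹ (also 0.25 s⁻¹); compound applied at 1–100 μM after equilibration, exposure up to 60 min; twitch force recorded, EC50 as concentration giving half-maximal effect.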

The target in experiment [6] is Histamine H1 receptor (Cavia porcellus) (UniProt P31389). The experiment in a line: Effect against histamine H1 receptor; No effect.
For experiment [7], the species on record is Sus scrofa. The experiment is described as follows: Increased contractile response in skinned myocardial fibers in presence of 0.1-10 uM free [Ca2+]. Format: functional. The settings on record: Myocardium.
The target of experiment [8] is Phosphodiesterase 4 (Homo sapiens) (UniProt P27815+Q08499+Q07343+Q08493). The experiment in a line: Inhibition of Phosphodiesterase 4. Format: protein assay. Conditions: Cavia porcellus.
For experiment [9], the species on record is Cavia porcellus. The experiment is described as follows: Activating effect on Sarcolemmal Ca+2 ATPase was determined.
Experiment [10] is filed under the species Cavia porcellus. The experiment is described as follows: Activating effect on Sarcolemmal Ca+2 channel uptake was determined. Format: functional.
The species named for experiment [11] is Cavia porcellus. The experiment is described as follows: Inhibition of desmethoxyverapamil binding to Sarcolemmal Ca+2 channel (No effect).
The target of experiment [12] is GABA-A receptor; anion channel (Homo sapiens) (UniProt P14867+P47870+P18507+P28472+P48169+Q99928+Q9UN88+P34903+O00591+O14764+Q8N1C3+P18505+P78334+P47869+P31644+Q16445). The experiment in a line: Binding affinity against GABA-A benzodiazepine receptor using flunitrazepam. Format: protein-complex assay. Conditions: Cavia porcellus.
For experiment [13], the species on record is Sus scrofa. The experiment in a line: Increased [Ca2+] activated force in porcine myocardial skinned fibers (Not effective). Format: functional, Myocardium.
For experiment [14], the species on record is Sus scrofa. The experiment in a line: Increase in [Ca2+] activated force in porcine myocardial skinned fibers (ineffective). The format is functional. Conditions: Myocardium.
The species named for experiment [15] is Cavia porcellus. The experiment is described as follows: Positive inotropic effect, increased isometric tension on guinea pig heart. Format: functional. A digest of the protocol:
as §1

The species entered for experiment [16] is Sus scrofa. The experiment in a line: Increased [Ca2+] activated force in porcine myocardial skinned fibers. Conditions: Myocardium. Format: functional.
The species entered for experiment [17] is Sus scrofa. The experiment in a line: Maximal activation of porcine myocardial skinned fibers at 40 uM free [Ca2+] without compound. Format: functional.
The species named for experiment [18] is Sus scrofa. The experiment is described as follows: Maximal activation of porcine myocardial skinned fibers at 40 uM [Ca2+] with 100 uM compound. Format: functional.
Experiment [19] is filed under the species Sus scrofa. The experiment is described as follows: Increase in [Ca2+] activated force in porcine myocardial skinned fibers. The format is functional, Myocardium.
Experiment [20] is filed under the species Sus scrofa. The experiment in a line: Reduced [Ca2+] activated force development on porcine skinned myocardial fibers at 100 uM. Format: functional. More on the design: scale not given: the % may be the effect or the level left.
For experiment [21], the species on record is Cavia porcellus. The experiment is described as follows: Reduced spontaneous beating frequency at 1-100 uM in guinea pig heart. The format is functional. The procedure, abridged: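 Right atria from urethane-anaesthetized guinea pigs, mounted isometrically in Krebs–Henseleit medium at 32 °C; spontaneous sinus-node beating rate recorded over 1–100 μM compound; EC50 taken as concentration giving half-maximal effect.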

The species entered for experiment [22] is Sus scrofa. The experiment in a line: Increased [Ca2+] activated force in porcine myocardial skinned fibers by racemic mixture. The format is functional. The settings on record: Myocardium.
The species entered for experiment [23] is Sus scrofa. The experiment in a line: Increase in isometric force in myocardial skinned fibres at 100 uM with free [Ca2+]. Format: functional, Myocardium.
For experiment [24], the species on record is Sus scrofa. The experiment is described as follows: Increase in isometric force of myocardial skinned fibres at 30 uM with free [Ca2+]. Format: functional.
For experiment [25], the species on record is Sus scrofa. The experiment in a line: Increase in isometric force of porcine myocardial skinned fibers at 30 uM. Format: functional.

Sequence of Histamine H1 receptor (Cavia porcellus) (P31389 whole entry): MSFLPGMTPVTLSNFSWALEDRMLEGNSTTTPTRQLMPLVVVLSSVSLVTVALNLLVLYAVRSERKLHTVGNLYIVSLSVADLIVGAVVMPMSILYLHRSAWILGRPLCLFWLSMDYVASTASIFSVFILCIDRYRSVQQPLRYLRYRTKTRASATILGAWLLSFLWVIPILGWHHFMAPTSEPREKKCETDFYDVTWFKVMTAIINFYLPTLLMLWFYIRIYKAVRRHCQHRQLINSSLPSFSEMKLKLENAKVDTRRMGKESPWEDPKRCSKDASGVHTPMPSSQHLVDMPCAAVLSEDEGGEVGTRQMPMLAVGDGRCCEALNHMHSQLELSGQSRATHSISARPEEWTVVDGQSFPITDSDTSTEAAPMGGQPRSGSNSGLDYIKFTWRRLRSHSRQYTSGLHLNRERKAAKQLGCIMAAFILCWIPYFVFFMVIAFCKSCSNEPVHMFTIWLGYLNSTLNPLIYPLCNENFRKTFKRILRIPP
Sequence of Beta-1 adrenergic receptor (Cavia porcellus) (B0FL73 1-467): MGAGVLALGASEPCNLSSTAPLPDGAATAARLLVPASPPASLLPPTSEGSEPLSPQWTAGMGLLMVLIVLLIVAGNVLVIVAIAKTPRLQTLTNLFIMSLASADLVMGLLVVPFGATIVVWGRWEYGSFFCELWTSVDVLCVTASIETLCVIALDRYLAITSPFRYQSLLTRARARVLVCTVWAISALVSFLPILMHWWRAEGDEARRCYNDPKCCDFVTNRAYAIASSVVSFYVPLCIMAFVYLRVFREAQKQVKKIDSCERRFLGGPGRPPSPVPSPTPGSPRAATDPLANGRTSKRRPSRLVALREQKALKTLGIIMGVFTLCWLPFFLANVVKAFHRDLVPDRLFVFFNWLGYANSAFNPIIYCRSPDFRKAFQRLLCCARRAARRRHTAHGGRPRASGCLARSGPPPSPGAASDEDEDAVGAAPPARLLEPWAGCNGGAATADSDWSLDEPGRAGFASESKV

As for `CN1C(=O)C2(c3ccccc3)CC1NC(=O)c1ccccc12` (centres undefined), in experiment [1], the Effect entry was “inactive”.

As to `CN1C(=O)C2CC1(c1ccccc1)c1ccccc1NC2=O` (single isomer, unassigned; (+)) [listing 1 of 2 here], the Effect result in [2], in experiment [3], in experiment [4], in experiment [6], in [8] and in [9] was “inactive” in each case. Moreover, the Effect result in [10], in experiment [11] and in experiment [12] was “inactive” each time. In experiment [5], the result was inactive. Besides, in experiment [7], the Effect entry was “Active”.

For the compound `CN1C(=O)C2CC1(c1ccccc1)c1ccccc1NC2=O` (single isomer, unassigned; (-)) [listing 1 of 2 here], the EC50 result in experiment [13] is reported as “Not Active”.

As for `CN1C(=O)C2CC1(c1ccccc1)c1ccccc1C(=O)N2` (centres undefined), the Effect result in experiment [1] is “inactive”.

For the compound `CN1C(=O)C2CC1(c1ccccc1)c1ccccc1NC2=O` (single isomer, unassigned; (-)) [listing 2 of 2 here], the Effect entry in experiment [14] was “inactive”.

With `CN1C(=O)C2CC1(c1ccccc1)c1ccccc1NC2=O` (single isomer, unassigned; (+)) [listing 2 of 2 here], the 50% effective concentration (EC50) came to 8 µM in [15], 10 µM in experiment [16], 3 µM in experiment [17] and 0.3 µM in experiment [18]. Also, the figures for the Effect in experiment [15], in [19] and in experiment [20] were 40%, 280% and 17%, respectively.

As to `CN1C(=O)C2CC1(c1ccccc1)c1ccccc1NC2=O` (stereo in doubt), the EC50 in experiment [15] (Cavia porcellus, Heart) was found to be 15 µM; in experiment [22] it was 20 µM. In experiment [21], this compound registered a Reduction of 55%. Further, the Effect in [23] and in [24] was 60% each time.

For `CN1C(=O)C2(c3ccccc3)CC1C(=O)Nc1ccccc12` (centres undefined), the Effect result in experiment [1] is “inactive”.

With `COc1ccc(C(=O)N2CCCc3cc(C4=NNC(=O)SC4C)ccc32)cc1OC` (centres undefined), in experiment [25], the Effect came out at 400%.
